# Reference: paper PMC5469413 (Journal of immunology (Baltimore, Md. : 1950), 2017)
# Experiments:
# [1] = test system: gram-negative strains of bacteria; assay: Killing assay with IFN-β helix 4 peptide, gram-negative bacteria; type: cell-based; details: bacteria 1×10^5/ml, 6 μM mouse helix 4 peptide, 3 hours, 37°C, CFU (Fig. 6I)
# Staphylococcus epidermis = assay: Bacterial killing assay with recombinant whole IFN-β; type: cell-based; details: incubated with IFN-β (Fig. S1)
# Outline: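 Overnight cultures subcultured to mid-log (OD₆₀₀=0.4), washed in sterile PBS and renormalised to OD₆₀₀=0.4. Bacteria resuspended in assay medium and incubated with recombinant whole IFN-β or vehicle in 100 μl reactions at 37°C with shaking. Ten-fold serial dilutions plated on LB to count surviving CFU.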
# [2] = test system: S. aureus isogenic mutant lacking the dlt gene (Δdlt); assay: Bacterial killing assay with recombinant whole IFN-β, dlt-deficient strain; type: cell-based, Staphylococcus aureus; details: increasing concentrations of IFN-β, 3 hours, CFU
# Escherichia coli = assay: Bacterial killing assay with recombinant whole IFN-β; type: cell-based; details: increasing doses of IFN-β, 3 hours, CFU
# Staphylococcus aureus = assay: as above; type: cell-based; details: 5×10^2 units/ml mIFN-β incubated at 37°C for 60 min, then bacteria 3 hours, CFU
substance,measurement,setting,value
mIFN-β: recombinant whole mouse IFN-β (PBL Interferon),antimicrobial activity against gram-negative bacteria,[1],significantly less effective
same,killing of Staphylococcus epidermis,Staphylococcus epidermis,observed killing
same,killing of Δdlt S. aureus compared to WT,[2],increased killing of Δdlt bacteria compared to WT
same,inhibitory or killing effect on Escherichia coli,Escherichia coli,did not observe any inhibitory or killing effect
same,killing of S. aureus after pre-incubation at 37°C,Staphylococcus aureus,killing was not lost
